Values after ≈ are worked out from the molar mass of the structure shown. Active and inactive are the calls of the source.
Assays:
A2780 = assay: Cytotoxicity against human A2780 cells by MTT assay; format: functional, cell-based
Summary of the method: (§1)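 MTT viability read-out in human cancer lines: A2780 ovarian, BEL-7404 liver, A-549, BGC-823 and HCT-8. IC50 derived from the concentration–response data.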

Staphylococcus aureus [1] = assay: Antibacterial activity against Staphylococcus aureus CMCC B26003 at 5 ug/disk after 24 hrs by paper disk method; format: functional
Summary of the method: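 S. aureus grown in MHB broth, final 10^6 cfu/mL. Compound loaded onto 6 mm paper disks at 5 µg/disk and placed on MH agar, 37 °C for 24 h. Inhibition zone diameter measured in mm, n = 3.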

A549 = assay: Cytotoxicity against human A549 cells by MTT assay; format: functional, cell-based; summary of the method: as §1
BGC-823 = assay: Cytotoxicity against human BGC823 cells by MTT assay; format: functional, cell-based; summary of the method: as §1
[2] = Cytotoxicity against human Bel7404 cells by MTT assay; format: functional, cell-based, BEL-7404; summary of the method: as §1
HCT-8 = assay: Cytotoxicity against human HCT8 cells by MTT assay; format: functional, cell-based; summary of the method: as §1
Staphylococcus aureus [3] = assay: Antibacterial activity against Staphylococcus aureus CMCC B26003 after 24 hrs by agar dilution method; format: functional
Summary of the method: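 S. aureus prepared from broth culture in MHB, final inoculum 10^6 cfu/mL. Agar dilution following NCCLS 2002 criteria, with 11 concentrations from 800 down to 0.78 µM (twofold steps).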

Candida albicans [4] = assay: Antifungal activity against Candida albicans ATCC 10231 at 50 ug/disk after 48 hrs by paper disk method; format: functional, organism-based
Summary of the method: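 C. albicans grown in SDB broth, final 10^5 cfu/mL. Compound applied to 6 mm paper disks at 50 µg/disk on SD agar and incubated at 25 °C for 48 h. Zone of inhibition measured in mm.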

Staphylococcus aureus [5] = assay: Antibacterial activity against Staphylococcus aureus CMCC B26003 at 10 ug/disk after 24 hrs by paper disk method; format: functional; conditions: CMCC B26003, 24 h, read-out: IZ
Summary of the method: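 Paper-disk diffusion against S. aureus at 10 µg/disk on MH agar, inoculum 10^6 cfu/mL from MHB broth, 6 mm disks, 37 °C for 24 h. Inhibition zone diameter recorded in mm, n = 3.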

Candida albicans [6] = assay: Antifungal activity against Candida albicans ATCC 10231 at 25 ug/disk after 48 hrs by paper disk method; format: functional; conditions: ATCC 10231, 48 h, read-out: IZ
Summary of the method: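 C. albicans ATCC 10231 grown in SDB broth culture, adjusted to a final 10^5 cfu/mL, and spread on SD agar. Sample loaded onto 6 mm paper disks placed on the agar surface. Plates incubated at 25 °C for 48 h. Read-out is the diameter of the inhibition zone in mm.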

[7] = Homo sapiens, BGC-823, read-out: IC50
[8] = Homo sapiens, BEL-7404, read-out: IC50
[9] = Homo sapiens, HCT-8, read-out: IC50

Row | Compound | IC50 (BGC-823; [7]) | IC50 [2, 8] | IC50 (HCT-8; [9]) | Activity (Candida albicans [4]) | IC50 (A2780; a2780) | inhibition zone (IZ) (Staphylococcus aureus [1]) | IC50 (A549; a549) | IC50 (BGC-823; bgc-823) | IC50 ([2]; bel-7404) | IC50 (HCT-8; hct-8) | MIC (Staphylococcus aureus [3]) | also measured
1 | O=C1C=CC(=O)C12C=CC1(Oc3cccc4cccc(c34)O1)C2O (centres undefined) [SPIROPREUSSIONE A] | > 10000 nM | 3000 nM | > 10000 nM | inactive | – | – | – | – | – | – | – | IC50 (A2780; Homo sapiens, A2780, read-out: IC50): 2400 nM; zone of inhibition at 5 µg/disc (Staphylococcus aureus [1]; CMCC B26003, 24 h, read-out: IZ): 16.4 mm; IC50 (A549; Homo sapiens, A549, read-out: IC50): > 10000 nM; MIC (Staphylococcus aureus [3]; CMCC B26003, 24 h): 25 µM (≈ 8.01 µg/mL)
2 | Oc1ccc2c(c1)C1(Oc3cccc4cccc(c34)O1)[C@@H]1O[C@@H]1[C@@H]2O [SPIROPREUSSOMERIN A] | – | – | – | inactive | Not Active | inactive | Not Active | Not Active | Not Active | Not Active | inactive | –
3 | CC1(C)S[C@@H]2[C@H](NC(=O)[C@H](N)c3ccccc3)C(=O)N2[C@H]1C(=O)O [AMPICILLIN SODIUM] | – | – | – | – | – | – | – | – | – | – | – | zone of inhibition at 10 µg/disc (Staphylococcus aureus [5]): 38.2 mm
4 | CC(=O)O[C@H]1C(=O)[C@@]2(C)[C@H]([C@H](OC(=O)c3ccccc3)[C@]3(O)C[C@H](OC(=O)[C@H](O)[C@@H](NC(=O)c4ccccc4)c4ccccc4)C(C)=C1C3(C)C)[C@]1(OC(C)=O)CO[C@@H]1C[C@@H]2O [PACLITAXEL] | 3.3 nM | 12.3 nM | 3.6 nM | – | – | – | – | – | – | – | – | –
5 | OC(Cn1cncn1)(Cn1cncn1)c1ccc(F)cc1F [FLUCONAZOLE] | – | – | – | – | – | – | – | – | – | – | – | zone of inhibition at 25 µg/disc (Candida albicans [6]): 31.3 mm
6 | O=C1C=Cc2cc3c(c4ccc(O)c1c24)C1(Oc2cccc4cccc(c24)O1)C1C(=O)C=CC31O (centres undefined) [SPIROPREUSSIONE B] | – | – | – | inactive | Not Active | inactive | Not Active | Not Active | Not Active | Not Active | inactive | –
